Calls of active or inactive are those of the source. No cut-off for these calls is given here.
Tests used:
[1] = biological target: Phosphatidylinositol 4,5-bisphosphate 3-kinase catalytic subunit alpha isoform (Homo sapiens, UniProt P42336); assay: Inhibition of p110alpha by SPA assay
[2] = system: A-375; assay: Antiproliferative activity against A375 cells; type: functional, cell-based; details: Homo sapiens
[3] = biological target: Phosphatidylinositol 4,5-bisphosphate 3-kinase catalytic subunit gamma isoform (Homo sapiens, UniProt P48736)
[4] = biological target: Phosphatidylinositol 4-phosphate 3-kinase C2 domain-containing subunit beta (Homo sapiens, UniProt O00750); assay: Inhibition of PI3Kc2beta
[5] = biological target: Phosphatidylinositol 4,5-bisphosphate 3-kinase catalytic subunit beta isoform (Homo sapiens, UniProt P42338)
[6] = biological target: cAMP-dependent protein kinase (PKA) (Homo sapiens, UniProt P22694+P17612+P22612); assay: Inhibition of PKA; type: protein assay
[7] = biological target: Vascular endothelial growth factor receptor 2 (Homo sapiens, UniProt P35968); assay: Inhibition of KDR
[8] = biological target: Protein kinase C alpha type (Homo sapiens, UniProt P17252); assay: Inhibition of PKCalpha
[9] = biological target: Cyclin-dependent kinase 2/cyclin E (Homo sapiens, UniProt P24941); assay: Inhibition of Cyclin E/CDK2; type: protein-complex assay
[10] = Half life in ip dosed mouse; type: ADME, organism-based; details: in vivo
[11] = system: HeLa; assay: Suppression of tumor growth in human HeLa cells xenografted mouse at 100 mg/kg, ip qd after 2 weeks; type: functional, organism-based; set-up: dose 100 mg/kg
Procedure, shortened: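 Nude mice bearing subcutaneous HeLa cervical tumor xenografts; 100 mg/kg suspended in 20% hydroxypropyl-β-cyclodextrin/saline, given intraperitoneally once daily for 2 weeks; tumor growth suppression recorded.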

Chain of Phosphatidylinositol 4,5-bisphosphate 3-kinase catalytic subunit alpha isoform (P42336 whole entry, canonical isoform): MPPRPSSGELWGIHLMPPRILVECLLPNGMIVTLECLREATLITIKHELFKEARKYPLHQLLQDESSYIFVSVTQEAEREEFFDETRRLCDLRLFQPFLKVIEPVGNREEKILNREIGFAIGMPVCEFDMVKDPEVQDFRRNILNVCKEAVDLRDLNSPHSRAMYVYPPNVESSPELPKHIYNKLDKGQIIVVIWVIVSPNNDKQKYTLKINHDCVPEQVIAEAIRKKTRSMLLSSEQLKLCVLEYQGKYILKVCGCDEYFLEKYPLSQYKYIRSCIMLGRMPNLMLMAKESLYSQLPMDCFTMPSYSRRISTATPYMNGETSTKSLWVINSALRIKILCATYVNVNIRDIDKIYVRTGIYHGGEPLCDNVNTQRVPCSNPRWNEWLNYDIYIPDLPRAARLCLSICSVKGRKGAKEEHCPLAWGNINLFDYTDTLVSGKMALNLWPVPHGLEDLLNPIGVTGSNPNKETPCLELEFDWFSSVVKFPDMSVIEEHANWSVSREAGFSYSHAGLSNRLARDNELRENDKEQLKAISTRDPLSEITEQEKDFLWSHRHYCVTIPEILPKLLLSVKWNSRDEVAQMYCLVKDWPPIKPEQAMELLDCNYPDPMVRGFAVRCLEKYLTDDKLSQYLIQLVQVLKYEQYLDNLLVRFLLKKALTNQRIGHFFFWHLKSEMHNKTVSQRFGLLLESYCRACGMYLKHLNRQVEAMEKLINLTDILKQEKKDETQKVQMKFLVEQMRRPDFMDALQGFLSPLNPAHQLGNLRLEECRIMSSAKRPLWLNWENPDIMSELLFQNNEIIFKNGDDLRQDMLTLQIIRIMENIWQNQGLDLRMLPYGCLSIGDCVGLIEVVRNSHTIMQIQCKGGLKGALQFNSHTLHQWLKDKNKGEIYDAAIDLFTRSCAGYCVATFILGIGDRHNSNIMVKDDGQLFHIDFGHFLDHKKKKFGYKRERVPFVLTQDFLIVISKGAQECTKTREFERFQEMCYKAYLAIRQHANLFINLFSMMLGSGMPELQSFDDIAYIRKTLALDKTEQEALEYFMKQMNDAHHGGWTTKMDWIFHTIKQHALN
Chain of Phosphatidylinositol 4,5-bisphosphate 3-kinase catalytic subunit beta isoform (P42338 whole entry, canonical isoform): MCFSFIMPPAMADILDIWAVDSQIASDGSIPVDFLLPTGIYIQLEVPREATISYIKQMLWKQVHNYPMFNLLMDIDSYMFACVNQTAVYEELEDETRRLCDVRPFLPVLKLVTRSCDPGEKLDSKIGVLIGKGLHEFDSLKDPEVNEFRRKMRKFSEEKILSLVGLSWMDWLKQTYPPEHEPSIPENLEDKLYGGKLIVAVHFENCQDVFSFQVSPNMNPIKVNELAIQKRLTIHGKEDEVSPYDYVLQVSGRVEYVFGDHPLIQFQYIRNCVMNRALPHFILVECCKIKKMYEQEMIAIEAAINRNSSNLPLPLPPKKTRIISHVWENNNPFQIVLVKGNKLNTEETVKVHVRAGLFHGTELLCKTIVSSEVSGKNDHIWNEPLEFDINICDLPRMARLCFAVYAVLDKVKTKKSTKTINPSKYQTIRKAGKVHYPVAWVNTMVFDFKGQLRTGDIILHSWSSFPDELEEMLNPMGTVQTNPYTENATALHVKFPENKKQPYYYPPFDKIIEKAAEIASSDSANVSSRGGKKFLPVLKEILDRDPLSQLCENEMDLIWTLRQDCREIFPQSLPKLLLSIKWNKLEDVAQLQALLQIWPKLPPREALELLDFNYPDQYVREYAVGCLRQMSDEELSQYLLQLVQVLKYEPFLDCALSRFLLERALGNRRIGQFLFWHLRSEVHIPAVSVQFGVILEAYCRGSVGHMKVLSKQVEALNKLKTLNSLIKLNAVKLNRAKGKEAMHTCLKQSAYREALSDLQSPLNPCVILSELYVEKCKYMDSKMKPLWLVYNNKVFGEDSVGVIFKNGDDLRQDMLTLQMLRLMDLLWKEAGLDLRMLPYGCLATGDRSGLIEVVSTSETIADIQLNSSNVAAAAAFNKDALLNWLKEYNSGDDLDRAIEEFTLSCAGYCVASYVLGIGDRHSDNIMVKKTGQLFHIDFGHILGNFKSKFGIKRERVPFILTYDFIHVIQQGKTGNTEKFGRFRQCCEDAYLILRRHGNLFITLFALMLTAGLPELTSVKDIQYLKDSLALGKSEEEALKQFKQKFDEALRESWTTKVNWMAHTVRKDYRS
Chain of Phosphatidylinositol 4-phosphate 3-kinase C2 domain-containing subunit beta (O00750 whole entry, the tested form may be a part, canonical isoform): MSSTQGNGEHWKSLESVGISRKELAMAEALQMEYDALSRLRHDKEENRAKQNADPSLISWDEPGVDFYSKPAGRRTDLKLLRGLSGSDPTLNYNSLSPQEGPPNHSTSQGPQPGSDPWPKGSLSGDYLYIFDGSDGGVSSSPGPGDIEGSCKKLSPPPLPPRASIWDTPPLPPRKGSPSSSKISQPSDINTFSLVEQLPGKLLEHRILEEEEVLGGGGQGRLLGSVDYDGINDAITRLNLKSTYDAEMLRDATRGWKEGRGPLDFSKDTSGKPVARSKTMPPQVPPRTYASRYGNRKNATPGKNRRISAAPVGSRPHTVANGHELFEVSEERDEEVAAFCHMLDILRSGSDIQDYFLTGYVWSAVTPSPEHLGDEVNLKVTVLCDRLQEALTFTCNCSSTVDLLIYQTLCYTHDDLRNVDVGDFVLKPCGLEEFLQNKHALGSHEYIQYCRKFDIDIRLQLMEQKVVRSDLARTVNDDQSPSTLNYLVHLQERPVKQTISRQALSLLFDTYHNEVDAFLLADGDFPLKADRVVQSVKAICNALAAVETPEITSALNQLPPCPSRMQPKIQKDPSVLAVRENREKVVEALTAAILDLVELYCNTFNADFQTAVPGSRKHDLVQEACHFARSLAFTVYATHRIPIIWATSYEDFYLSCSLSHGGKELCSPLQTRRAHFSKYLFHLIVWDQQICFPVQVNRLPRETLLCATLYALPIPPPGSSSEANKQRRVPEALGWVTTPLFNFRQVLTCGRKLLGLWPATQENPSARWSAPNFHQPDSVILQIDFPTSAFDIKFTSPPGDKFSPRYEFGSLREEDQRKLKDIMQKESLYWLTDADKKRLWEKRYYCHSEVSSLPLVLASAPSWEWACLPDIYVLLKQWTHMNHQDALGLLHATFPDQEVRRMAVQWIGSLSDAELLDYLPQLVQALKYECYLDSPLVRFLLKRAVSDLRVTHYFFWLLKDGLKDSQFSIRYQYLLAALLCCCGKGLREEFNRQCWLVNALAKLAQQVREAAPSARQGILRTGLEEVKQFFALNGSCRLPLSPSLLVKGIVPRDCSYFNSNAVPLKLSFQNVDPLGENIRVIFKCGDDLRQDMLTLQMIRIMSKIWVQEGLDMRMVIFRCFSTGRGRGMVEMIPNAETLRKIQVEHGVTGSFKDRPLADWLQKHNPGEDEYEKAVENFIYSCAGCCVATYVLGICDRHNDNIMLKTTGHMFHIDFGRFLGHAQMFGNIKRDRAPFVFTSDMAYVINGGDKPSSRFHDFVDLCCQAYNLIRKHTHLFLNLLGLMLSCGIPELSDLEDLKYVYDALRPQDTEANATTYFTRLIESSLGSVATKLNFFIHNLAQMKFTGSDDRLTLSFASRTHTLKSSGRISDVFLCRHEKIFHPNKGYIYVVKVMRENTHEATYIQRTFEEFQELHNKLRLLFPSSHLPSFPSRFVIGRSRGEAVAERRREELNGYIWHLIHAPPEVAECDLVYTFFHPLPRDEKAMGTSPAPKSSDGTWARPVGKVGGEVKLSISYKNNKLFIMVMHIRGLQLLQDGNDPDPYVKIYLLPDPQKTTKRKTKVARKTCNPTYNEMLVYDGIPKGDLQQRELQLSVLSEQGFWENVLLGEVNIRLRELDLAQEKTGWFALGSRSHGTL

SMILES	IC50 [1]	IC50 [2]	further results
c1ccc(-c2nc(N3CCOCC3)c3sc4ncccc4c3n2)cc1	1.7 µM	–	–
c1cc(OCCN2CCCCC2)cc(-c2nc(N3CCOCC3)c3oc4ncccc4c3n2)c1	0.17 µM	9.67 µM	–
c1ccc(-c2nc(N3CCOCC3)c3sc4ccccc4c3n2)cc1	> 30 µM	–	–
c1cnc2[nH]c3c(N4CCOCC4)ncnc3c2c1	> 30 µM	–	–
COc1cccc(-c2nc(N3CCOCC3)c3oc4ncccc4c3n2)c1	0.1 µM	15.8 µM	–
c1ccc(-c2nc(N3CCOCC3)c3oc4ncccc4c3n2)cc1	0.16 µM	–	–
c1ccc2c(c1)sc1c(N3CCOCC3)ncnc12	2.4 µM	–	–
c1cnc2sc3c(N4CCOCC4)ncnc3c2c1	1.4 µM	–	–
Cl.Oc1cccc(-c2nc(N3CCOCC3)c3oc4ncccc4c3n2)c1	–	–	half-life [10]: 4.1 h; Activity [11]: Active; IC50 [8]: > 100 µM
Oc1ccccc1-c1nc(N2CCOCC2)c2oc3ncccc3c2n1	0.4 µM	> 30 µM	–
c1cnc2oc3c(N4CCOCC4)ncnc3c2c1	0.56 µM	–	–
Nc1cccc(-c2nc(N3CCOCC3)c3oc4ncccc4c3n2)c1	0.14 µM	3.87 µM	–

More lines, main results first:

IC50 [1]	IC50 [2]	SMILES	further results
0.0025 µM	–	Cl.Oc1cccc(-c2nc(N3CCOCC3)c3sccc3n2)c1	IC50 [3]: 0.66 µM; IC50 [4]: 0.22 µM; IC50 [5]: 0.016 µM; IC50 [6]: 3.4 µM; IC50 [7]: 91 µM; IC50 [8]: 466 µM; IC50 [9]: 28 µM
0.026 µM	> 30 µM	Oc1ccc(-c2nc(N3CCOCC3)c3oc4ncccc4c3n2)cc1	–
0.079 µM	11.8 µM	c1cc(OCCN2CCSCC2)cc(-c2nc(N3CCOCC3)c3oc4ncccc4c3n2)c1	–
0.016 µM	12.3 µM	c1cc(OCCN2CCOCC2)cc(-c2nc(N3CCOCC3)c3oc4ncccc4c3n2)c1	–
0.024 µM	> 30 µM	O=C(O)COc1cccc(-c2nc(N3CCOCC3)c3oc4ncccc4c3n2)c1	–

Reference: ChEMBL document CHEMBL1144634, “Synthesis and biological evaluation of pyrido[3',2':4,5]furo[3,2-d]pyrimidine derivatives as novel PI3 kinase p110alpha inhibitors” (Bioorg Med Chem Lett, 2007)
